Laboratory results from ChEMBL document CHEMBL1152819, “Evaluation of hexadecyloxypropyl-9-R-[2-(Phosphonomethoxy)propyl]- adenine, CMX157, as a potential treatment for human immunodeficiency virus type 1 and hepatitis B virus infections” (Antimicrob Agents Chemother, 2007).

Tested on: Human immunodeficiency virus 1
Experiment: Antiviral activity against HIV1 in human MT2 cells
Type: functional, organism-based
Outline: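 MT-2 cells in RPMI 1640 with 10% FBS and 10 mM HEPES, infected with HIV-1 LAI at MOI 0.001 TCID50/cell. Incubated with threefold serial dilutions, three wells per dilution. EC50 taken as the concentration inhibiting p24 antigen production by 50%.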

EC50: 0.02 nM
Structure (SMILES): CCCCCCCCCCCCCCCCOCCCOP(=O)(O)COCCn1cnc2c(NC3CC3)nc(N)nc21
